# Test results taken from PubChem BioAssay AID743247 (Broad Institute, 2014).
# Values joined by “and” are separate entries in the source; they are usually repeats but may differ in a detail not shown here. Identical values can stand only once. In all, about 350,000 compounds went through this assay and about 300 (0.086%) were called active. Shown is part of a subset that was picked to be rich in actives. A number with no mark means an inactive call.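 How the source made its calls: active means mean inhibition across replicates of 30% or more, regardless of how many single replicates reach that level; inconclusive means mean under 30% yet at least half of replicates reach 30%; inactive means the rest.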
# Assay: blockers of fibronectin fibrillogenesis by fibroblasts – AH1F cells, Alexa488-fibronectin fluorescence, plate reader, primary screen (AID 743247);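 further: positive control wells lacked labelled fibronectin entirely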
# Details: Alexa488-fibronectin deposition fluorescence, overnight, at 12.6 µM, active compounds read high
# Summary of the method: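 material = AH1F fibroblast monolayer depositing Alexa488-labelled fibronectin into matrix | amount = 10000 AH1F cells/well | buffer or medium = DMEM plus 2% serum, read in PBS | incubation = 1 h cell adhesion before compound, then overnight fibronectin incubation | detection = fluorescence at 485 nm excitation, 525 nm emission | evaluation = percent inhibition as loss of matrix-bound fibronectin fluorescence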
row,SMILES,inhibition
1,COc1ccc(-c2ccc3c(c2)O[C@@H](CN(C)CC2CCOCC2)[C@@H](C)CN([C@@H](C)CO)S3(=O)=O)cc1,5.61%
2,O=C(NCc1ccc(F)cc1)[C@@H]1[C@@H](CO)[C@@H]2Cn3c(cccc3=O)[C@@H]2N1C(=O)c1cccnc1,12.8%
3,CO[C@H]1CN(C)C(=O)c2ccc(NC(=O)C3CCC3)cc2OC[C@H](C)NC[C@@H]1C,4.29%
4,C[C@H](CO)N1C[C@H](C)[C@@H](CN(C)Cc2ccc(Cl)c(Cl)c2)Oc2ccc(NC(=O)Cn3cnnn3)cc2CC1=O,-6.99%
5,O=C(c1cnccn1)N1CC(=O)N2[C@H](C1)[C@@H](c1ccc(C#CC3CCCC3)cc1)[C@@H]2CO,0.368%
6,CCC(=O)N1CC2(C1)[C@@H](c1ccccc1)[C@H](CO)N2CC1CCOCC1,-2.08%
7,CCc1nc2c(OCCOc3ccccc3)cccn2c1N(C)C(=O)c1ccc(OC)cc1,5.55%
8,COc1ccc2c3c([nH]c2c1)[C@@H](CO)N(Cc1ccccc1)CC31CCN(Cc2cncnc2)CC1,-11.5%
9,C[C@@H]1COCc2cn(nn2)CC[C@H](C)C(=O)N1,-2.55%
10,O=C1N[C@H](Cc2ccccc2)COCc2cn(nn2)CC[C@@H]1Cc1ccc(-c2ccccc2)cc1,7.74%
11,Cc1noc(C)c1S(=O)(=O)N(C)C[C@H]1Oc2ccc(N(C)C)cc2C(=O)N([C@H](C)CO)C[C@@H]1C,-9.54%
12,CO[C@H]1CN(C)C(=O)c2cc(NS(=O)(=O)c3ccccc3)ccc2OC[C@@H](C)N(Cc2nccs2)C[C@@H]1C,-0.524%
13,Cc1ccc(-n2ncc3c(=O)[nH]cnc32)c(C)c1,-2.15%
14,COc1ccccc1NC(=O)N[C@H]1CC[C@H](CCNC(=O)Cc2ccccn2)O[C@@H]1CO,1.21%
15,COCC(=O)Nc1ccc2c(c1)OC[C@@H](C)N(Cc1ccccc1C(=O)O)C[C@@H](C)[C@H](OC)CN(C)C2=O,-5.62%
16,C/C(=N/NC(=O)C1COc2ccccc2O1)c1ccco1 (configuration not stated),-7.65%
17,C[C@H]1CN([C@@H](C)CO)C(=O)c2cccc(NC(=O)CCCCCC(=O)Nc3ccccc3N)c2O[C@@H]1CN(C)C(=O)NC1CCCCC1,17%
18,COc1ccccc1C#Cc1ccc([C@H]2[C@@H](C#N)N(C(=O)C3CCCCC3)[C@@H]2CO)cc1,-2.57%
19,C[C@@H]1CN([C@@H](C)CO)C(=O)Cc2cc(NC(=O)Nc3ccc4c(c3)OCO4)ccc2O[C@H]1CN(C)S(=O)(=O)c1ccccc1,0.36%
20,C[C@@H]1CCCCO[C@H](CN(C)C)[C@H](C)CN([C@@H](C)CO)C(=O)c2cc(NS(=O)(=O)c3cn(C)cn3)ccc2O1,-0.203%
21,C=C(C)C[C@H]1CCn2cc(nn2)COCCNC1=O,-4.67%
22,C[C@@H]1CN(C)C(=O)c2cccc(N(C)C)c2O[C@H]1CN(C)S(C)(=O)=O,-2.39%
23,O=C(C1CCOCC1)N1CC(=O)N2[C@H](CO)[C@@H](c3ccc(C#CC4CCCC4)cc3)[C@H]2C1,-4.97%
24,N#C[C@H]1[C@H](c2ccccc2-c2ccc(F)cc2)[C@H](CO)N1C(=O)Cc1ccncc1,-14.3%

row,SMILES,inhibition
1,CCC(=O)Nc1ccc2c(c1)C(=O)N(C)C[C@H](OC)[C@@H](C)CN(Cc1nccs1)[C@H](C)CO2,8.21%
2,COc1ccc(S(=O)(=O)N(C)C[C@@H]2Oc3ccc(NC(=O)Nc4cccc5ccccc45)cc3C(=O)N([C@H](C)CO)C[C@H]2C)cc1,9.82%
3,CCCNC(=O)Nc1ccc2c(c1)C(=O)N(C)[C@H]1CC[C@H](CC(=O)NC3CCC3)O[C@H]1CO2,-3.4%
4,Cc1cccc(NC(=O)c2nc(S(=O)(=O)Cc3ccccc3)ncc2Cl)c1,20.9%
5,Cc1ccccc1S(=O)(=O)N[C@@H]1CC[C@@H](CCNS(=O)(=O)c2cccc(F)c2)O[C@H]1CO,-1.75%
6,CC(C)NC(=O)N[C@@H]1C=C[C@@H](CC(=O)N2CCCCC2)O[C@@H]1CO,-8.74%
7,COc1cccc(-c2cnc3c(c2)C(=O)N([C@@H](C)CO)C[C@@H](C)[C@@H](CN(C)Cc2ccc(C(=O)O)cc2)O3)c1,-19.8%
8,COc1ccc2c3c([nH]c2c1)[C@@H](CO)N(C)CC31CCN(S(=O)(=O)c2ccc(C)cc2)CC1,3.31%
9,C[C@@H]1CN([C@H](C)CO)C(=O)c2ccccc2-c2ccccc2CO[C@H]1CN(C)S(=O)(=O)c1ccsc1,1.86%
10,COc1cccc(NC(=O)Nc2ccc3c(c2)OC[C@@H](C)NC[C@@H](C)[C@H](OC)CN(C)C3=O)c1,-4.31%
11,C[C@@H](C(=O)N(C)C[C@H]1OCc2ccccc2-c2c(n(C)c3ccccc23)C(=O)N([C@@H](C)CO)C[C@@H]1C)c1ccccc1,-2.51%
12,O=C(NC1=CC(=O)c2ccccc2C1=O)c1ccccc1,62.2% (active)
13,CN(C)C(=O)c1ccc(-c2ccc([C@H]3[C@H](CO)N4C(=O)CN(C(=O)C5CCCC5)C[C@@H]34)cc2)cc1,0.201%
14,C[C@H]1CN(C)C(=O)c2cccc(N(C)C)c2O[C@@H]1CN(C)C,-26.9%
15,Cc1cccc(-n2ncc3c(=O)[nH]c(SCC(=O)Nc4cc(C)on4)nc32)c1,-0.734%
16,O=C(O)C[C@H]1C=C[C@@H](NC(=O)Nc2cc(F)ccc2F)[C@@H](CO)O1,-9.56%
17,COC(=O)C[C@H]1CC[C@@H]2[C@@H](COc3ccc(NC(=O)Nc4ccc(Cl)cc4)cc3C(=O)N2C)O1,-17.5%
18,CC(=O)Nc1ccc2c(c1)CC(=O)N(C)C[C@H](C)[C@H](CN(C)S(C)(=O)=O)O2,-0.444%
19,CNC[C@H]1Oc2ncccc2C(=O)N(C)C[C@@H]1C,3.59%
20,C[C@H]1CN([C@@H](C)CO)C(=O)c2c(c3ccccc3n2C)-c2ccccc2CO[C@@H]1CN(C)C(=O)Nc1ccnc(N2CCOCC2)c1,4.14%
21,C[C@H]1CN([C@@H](C)CO)C(=O)c2c(c3ccccc3n2C)-c2ccccc2CO[C@@H]1CN(C)CC1CCCCC1,-4.72%
22,COc1ccccc1NC(=O)N1[C@@H]2CNC[C@H]1C2c1ccc(-c2ccccc2C)cc1 (some centres not stated),-3.3%
23,Cc1ccc(Nc2nc(N)nc(CSc3nnc(C)s3)n2)cc1,-6.84%
24,O=C1NCCOCc2cn(nn2)CC[C@@H]1Cc1ccccc1,-3.44%

row,SMILES,inhibition
1,CN1c2ccc(-c3cccc(C#N)c3)cc2[C@H]2[C@H](CCN2S(=O)(=O)c2cccc(F)c2)[C@@H]1CO,13.8%
2,NC(=O)C1(Nc2ccccc2Cl)CCCC1,-0.504%
3,CCOC(=O)C1CCCN(Cc2nc(N)nc(Nc3ccc(C)cc3)n2)C1 (configuration not stated),-4.21%
4,O=C1N[C@H](c2ccccc2)COCc2cn(nn2)CC[C@@H]1Cc1ccc(Cl)cc1,-8.81%
5,C[C@@H]1CCCCO[C@H](CN(C)C(=O)c2ccccc2)[C@@H](C)CN([C@H](C)CO)C(=O)c2cc(NC(=O)c3ccccc3)ccc2O1,7%
6,O=C(N[C@@H]1CC[C@H](CCn2cc(-c3ccccc3)nn2)O[C@H]1CO)c1cnccn1,15%
7,O=C(NC[C@@H]1[C@@H](c2ccccc2)[C@@H](CO)N1Cc1ccccn1)C1CCC1,-14.4%
8,O=C(Nc1ccccc1Cl)/C(Cl)=C(\Cl)S(=O)c1ccccc1 (configuration not stated),41.6% (active)
9,CCc1nc2c(OCCc3cccc(OC)c3)cccn2c1N(C)C(=O)c1ccc(C)cc1,30.8% (active)
10,COc1ccc2c3c(n(C)c2c1)[C@H](CO)NCC31CN(Cc2cc(F)ccc2F)C1,-4.09%
11,O=C1CCC(=O)N[C@H](c2ccccc2)C/C=C\CCN1,-1.16%
12,CC(=O)N1[C@H](CO)[C@H](c2ccccc2)[C@H]1CN(C(=O)c1ccccc1F)C(C)C,-2.39%
13,C[C@@H](NC(=O)C[C@@H]1C[C@H]2c3cc(NC(=O)C4CCC4)ccc3O[C@H]2[C@@H](CO)O1)c1ccccc1,17.4%
14,C[C@@H]1C(=O)N[C@H](c2ccc3c(c2)OCO3)CC=CC[C@H](C)Oc2ccccc2C(=O)N1C (mixture of isomers),-8.64%
15,CCCc1cn(CC[C@H]2CC[C@@H](NC(=O)C3CCOCC3)[C@@H](CO)O2)nn1,0.091%
16,O=C(Nc1ccc(C(F)(F)F)cc1)N1[C@@H]2CNC[C@H]1C2c1ccc(-c2ccncc2)cc1 (some centres not stated),-4.68% and -6.18%
17,COc1ccc2c3c(n(C)c2c1)[C@H](CO)N(C(=O)c1ccncc1)CC31CCN(CC2CC2)CC1,-1.91%
18,CCCN1[C@H](CO)[C@H](c2ccc(C#CC3CCCCC3)cc2)[C@@H]1CNC(=O)C1CC1,-11.7%
19,COc1cccc(C(=O)Nc2ccc3c(c2)OC[C@H](C)NC[C@H](C)[C@H](OC)CN(C)C3=O)c1,3.33%
20,Cc1ccc(S(=O)(=O)Nc2ccc3c(c2)C(=O)N([C@@H](C)CO)C[C@@H](C)[C@@H](CN(C)Cc2ccc(C(F)(F)F)cc2)OCCCC[C@@H](C)O3)cc1,7.11%
21,CCCNC(=O)N1[C@@H]2CNC[C@H]1C2c1ccc(-c2cccc(C)c2)cc1 (some centres not stated),-3.69% and -7.75%
22,O=C(Nc1cc(S(=O)(=O)N2CCCCC2)ccc1Cl)C1COc2ccccc2O1 (configuration not stated),1.13%
23,O=C(C[C@@H]1CC[C@@H]2[C@H](COC[C@@H](O)CN2C(=O)c2ccccc2F)O1)N1CCOCC1,-11.5%
24,CNC[C@H]1Oc2ccc(NC(=O)NC(C)C)cc2C(=O)N(C)C[C@@H]1C,-10.1%
